PP5 inh: inhibitors of human protein phosphatase 5 (PP5); P53041; purified PP5c, OMFP substrate fluorescence; 0.18% of 320,000 active; inhibition, % at 6.7 µM;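 active means inhibition above the campaign's mean inhibition across all tested compounds plus 3 SD, cut at about 9.5% in these data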
Fh CTSL1 inh: blocks F. hepatica cathepsin L1 in PFM18AAP counter-screen; AID 1906; inhibition, % at 5.96 µM; recombinant F. hepatica cathepsin L1, Z-Leu-Arg-MCA fluorescence; 0.49% of 300,000 active;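 active means inhibition above the mean of all tested compounds plus 3 SD, set per screening campaign, cut at about 17% in these data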
GSTO1 counter: blocks human GSTO1 in RBBP9 counter-screen; P78417; recombinant GSTO1, activity-based probe fluorescence polarization; inhibition, % at 5.96 µM; 1.1% of 300,000 active; AID 1974;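 active means inhibition above the campaign mean inhibition plus 3 SD, cut at about 35% in these data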
Apaf1 inhib: blocks human Apaf-1 apoptosome activity | O14727 | reconstituted apoptosome caspase-3 activity, DEVD-Rh110 fluorescence | inhibition, % at 20 µM | 0.71% of 330,000 active | AID 489030; active means inhibition of at least 40% at 20 µM
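Material: reconstituted apoptosome with Apaf-1, cytochrome c, caspase-9, procaspase-3, dATP; medium: pH 7.5 Hepes buffer with CHAPS, BSA, DTT; also added: cytochrome c and DEVD-Rh110 substrate; timing: 30 min plus 50 min, RT; signal: Rh110 fluorescence intensity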
UCH37 DUB inh: inhibitors of human deubiquitinating enzyme UCH37 | purified proteasome/UCH37, Ub-AMC cleavage fluorescence | Q9Y5K5 | 0.33% of 330,000 active | inhibition, % (no concentration beside the values);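 active means mean inhibition over replicate wells above about 20%, limit read from the data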
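Test system – human UCH37 enzyme supplied as purified proteasome complex · Incubation – 30 min preincubation with enzyme, 25 min cleavage at room temperature · Detection – AMC fluorescence from Ub-AMC cleavage, excitation 355 nm, emission 460 nm · Benchmarks – no-proteasome wells (full inhibition) and compound-free wells (no inhibition)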
PAD4 inh: PAD4 (human) enzyme inhibition; Q9UM07; recombinant PAD4, RCA probe fluorescence polarization; inhibition, % at 6.36 µM; 0.41% of 330,000 active;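 active means percent inhibition above a cutoff equal to the mean of all tested compounds plus 3 SD, cut at about 15% in these data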
Target sequence (Q9UM07 whole entry, looked up): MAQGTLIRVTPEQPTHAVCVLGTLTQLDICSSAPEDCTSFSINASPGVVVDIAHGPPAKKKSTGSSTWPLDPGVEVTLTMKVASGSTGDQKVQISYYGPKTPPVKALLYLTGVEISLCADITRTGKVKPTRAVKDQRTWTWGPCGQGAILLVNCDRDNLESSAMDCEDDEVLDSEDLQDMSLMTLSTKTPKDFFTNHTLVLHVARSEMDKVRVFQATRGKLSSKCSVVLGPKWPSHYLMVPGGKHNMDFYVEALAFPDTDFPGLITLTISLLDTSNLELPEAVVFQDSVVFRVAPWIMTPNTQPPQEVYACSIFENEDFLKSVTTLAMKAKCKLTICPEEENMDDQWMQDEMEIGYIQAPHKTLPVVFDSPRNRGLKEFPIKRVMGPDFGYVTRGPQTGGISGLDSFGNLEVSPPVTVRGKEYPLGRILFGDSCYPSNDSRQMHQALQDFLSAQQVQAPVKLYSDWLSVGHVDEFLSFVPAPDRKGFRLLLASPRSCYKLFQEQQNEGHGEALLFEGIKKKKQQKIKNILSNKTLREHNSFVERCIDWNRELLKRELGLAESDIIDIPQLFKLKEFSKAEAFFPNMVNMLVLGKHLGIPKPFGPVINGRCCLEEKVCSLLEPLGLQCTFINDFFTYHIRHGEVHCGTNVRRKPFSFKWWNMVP
Apaf-1 inh conf: confirmation of Apaf-1 inhibitors. 25% of 1,800 active. shares compounds with Apaf1 inhib. AID 504614. inhibition, % at 20 µM. reconstituted apoptosome, caspase-3 DEVD-Rh110 fluorescence;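 active means mean inhibition of at least 40% at 20 µM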
Rh110 interf inh: Rh110 signal interference in Apaf-1 inhibitor counter-screen. shares compounds with Apaf1 inhib. Rh110 fluorescence interference, quenched caspase reaction. activation (fluorescence interference), % at 20 µM. 1,800 tested, under 10 active. AID 504615;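 active means signal rise of 40% or more at 20 µM, treated as a fluorescence artifact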
UCH37 reconfirm: reconfirmed inhibitor of human deubiquitinase UCH37; shares compounds with UCH37 DUB inh; Proteasome-bound UCH37, Ub-AMC cleavage fluorescence; inhibition, % at 20 µM; 27% of 480 active; AID 624100;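 active means average inhibition over replicates above about 50%, so the earlier screening hit is confirmed, limit read from the data; inactive means the rest, counted as false positives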;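 further: based on cleavage rate fitted by regression over a 30 min kinetic read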
Of the large screens only hits and unclear results are named; the others gave an inactive call (follow-up assays come after a bar, where shown). In the library only some 2% were active in any assay of this set; here they are far more common.

CN1C(=O)C(=Cc2ccc(N3CCOCC3)o2)C(=O)N(C)C1=O	UCH37 DUB inh 30.2 | UCH37 reconfirm inactive
CN1C(=O)C(=Cc2ccc(N3CCCCCC3)o2)C(=O)N(C)C1=S	none
O=c1[nH]c(=S)n(-c2ccc(Br)cc2)c(O)c1C=Nc1ccc(N2CCOCC2)cc1	none
O=C1NC(=O)N(c2ccc3c(c2)OCO3)C(=O)/C1=C\c1ccc(N2CCCCC2)o1	UCH37 DUB inh 28.7 | UCH37 reconfirm inactive
O=C(N/N=C/c1c(O)n(CCc2ccccc2)c(=O)[nH]c1=O)c1ccccc1	none
COC(=O)C1=C(c2ccc(F)cc2OCc2ccccc2)C[C@@H]2CC[C@H]1N2C(=O)NC1CCN(Cc2ccccc2)CC1	Apaf1 inhib 53.1 (no result: Fh CTSL1 inh, GSTO1 counter) | Apaf-1 inh conf inactive | Rh110 interf inh inactive
CCOc1ccc(N2C(=O)/C(=C/c3ccco3)C(=O)NC2=S)cc1	UCH37 DUB inh 29.4 | UCH37 reconfirm 99.2
CCOc1ccc(-n2c(O)c(C=Nc3ccc(N4CCOCC4)cc3)c(=O)[nH]c2=O)cc1	UCH37 DUB inh 44.6 | UCH37 reconfirm inactive
COC(=O)C1=C(c2cccc(C#N)c2)C[C@@H]2CC[C@H]1N2C(=O)NCc1cccc2ccccc12	UCH37 DUB inh 46.5 (no result: Fh CTSL1 inh, GSTO1 counter) | UCH37 reconfirm inactive
O=C1NC(=O)C(Nc2ccccc2)C(=O)N1	UCH37 DUB inh 63.9 (no result: PP5 inh, Fh CTSL1 inh, GSTO1 counter, Apaf1 inhib, PAD4 inh) | UCH37 reconfirm inactive
CN1C(=O)C(Cc2cccc3ccccc23)C(=O)N(C)C1=O	UCH37 DUB inh 40.3 | UCH37 reconfirm inactive
O=C(COC(=O)Cc1ccccc1)Nc1cccnc1Cl	none
COC(=O)c1ccccc1OP(=O)(c1cccc([N+](=O)[O-])c1)c1cccc([N+](=O)[O-])c1	none
COc1ccc(C(C)=O)cc1CC(C(=O)c1ccc(F)cc1)N(C)C (configuration not stated)	none
O=C(N=Nc1c(O)[nH]c(=O)[nH]c1=O)C1COc2ccccc2O1 (configuration not stated)	UCH37 DUB inh 32.0 | UCH37 reconfirm inactive
CCCN(CCC)C(=O)Cc1c(-c2ccc(Cl)cc2)nc2c(Cl)cc(Cl)cn12	none
O=C(c1cccc(C(F)(F)F)c1)N1C[C@H]2C[C@@H](C1)c1cccc(=O)n1C2	none
